In PubChem BioAssay AID1216 (Sanford-Burnham Center for Chemical Genomics, 2008):
Hit rate of the full screen: of about 190,000 compounds, about 660 (0.35%) were called active. The sample holds actives, similar compounds and a random draw of the others, so the mix is not that of the screen. Unmarked numbers belong to inactive results.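 Rule for the calls: active = activation factor of 2 or more at 20 µM; inactive = the rest.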

The compounds below were run against Mannose-6-phosphate isomerase (Homo sapiens) (UniProt P34949) (assay: human PMI activators, high substrate, primary screen, biochemical, fluorescence intensity, near-saturating mannose 6-phosphate (AID 1216)). Details: coupled PMI enzyme assay, resazurin fluorescence, 20 min; at 20 µM; active compounds read high; 1 = untreated enzyme, 0 = substrate-free blank.
Sequence of Mannose-6-phosphate isomerase (Homo sapiens) (P34949 whole entry, looked up): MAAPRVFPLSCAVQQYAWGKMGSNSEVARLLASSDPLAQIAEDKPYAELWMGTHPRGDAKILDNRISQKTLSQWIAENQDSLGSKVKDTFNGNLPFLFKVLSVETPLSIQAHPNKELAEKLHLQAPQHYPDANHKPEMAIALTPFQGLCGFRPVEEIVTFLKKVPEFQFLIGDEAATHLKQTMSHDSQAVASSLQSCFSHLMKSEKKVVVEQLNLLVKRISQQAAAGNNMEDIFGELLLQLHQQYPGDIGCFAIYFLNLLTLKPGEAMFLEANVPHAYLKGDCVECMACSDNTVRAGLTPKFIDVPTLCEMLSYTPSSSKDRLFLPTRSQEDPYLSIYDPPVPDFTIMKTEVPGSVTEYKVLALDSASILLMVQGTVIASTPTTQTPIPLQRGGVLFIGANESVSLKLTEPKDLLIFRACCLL
In short: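 assay system = human phosphomannose isomerase with PGI, G6PDH, diaphorase coupling enzymes | quantity = 15 ng/mL PMI | incubation = enzyme reaction with compound 20 min at room temperature | medium = HEPES pH 7.4 buffer with MgCl2 and Tween-20 | compound dosing = one concentration, 20 µM, in 1% DMSO | measured by = Diaphorase-driven resazurin-to-resorufin fluorescence, excitation 544, emission 590 nm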

Compound	activation factor
COc1ccc(Br)cc1/C=N/NC(=O)c1cccc(S(=O)(=O)N2CCOCC2)c1	1
CC1Cc2ccccc2N1C(=O)CSc1nnc(-c2ccc(S(=O)(=O)N3CCCC3)cc2)n1C (centres undefined)	0.4
Cc1ccc(N/C(N)=N/c2nc(C(F)(F)F)cc(C(F)(F)F)n2)cc1	1.1
COc1ccc(C2CC(c3cccs3)=NN2c2ccccc2)cc1 (centres undefined)	1.2
COC(=O)c1[nH]c2ccccc2c1NC(=O)CN1CCCc2ccccc21	0.9
S=C(Nc1ccc(Br)cc1Cl)N1CCC2(CC1)OCCO2	0.9
CCOC(=O)Cn1c(N)c(C(=O)OC)sc1=S	1.1
NC(=O)c1ccccc1N(Cc1ccccc1)S(=O)(=O)c1ccccc1	1
CCOC(=O)C1(O)CC(C)=NN1C(=O)c1cccc(Br)c1 (centres undefined)	1.1
Cc1ccc(/C(N)=N/OC(=O)COc2ccc(Cl)c(C)c2)cc1	1
CCCCC(NS(=O)(=O)c1ccc(C)cc1)C(=O)Oc1ccc2c3c(c(=O)oc2c1)CCC3 (centres undefined)	0.9
S=c1[nH]nc(Nc2ccccc2)s1	2 (active)
Cc1nccn1CCC1CCCCN1C(=O)CCc1nnc(-c2ccsc2)o1 (centres undefined)	0.9
Cc1cc(/C=C2/NC(=O)NC2=O)c(C)n1-c1cccnc1	0.9
COc1cccc2cc(/C(C)=N/NC(=O)c3ccco3)oc12	1.1
CSc1ncccc1C(=O)OCc1ccc(Br)cc1	1
S=C(c1ccc(-c2ccccc2)o1)N1CCCCC1	0.9
O=C(N/C(=C\c1ccc(F)cc1)C(=O)N1CCCCCC1)c1ccccc1	0.9
O=C(NNc1cc(Cl)ccc1Cl)c1cccnc1Cl	2 (active)
COc1ccc(CNc2c(CO)cnc3c2cnn3C)cc1	1
NC(=O)CC[C@@H]1NC(=O)[C@@H]2CCCN2C(=O)c2cc([N+](=O)[O-])cc(F)c2NCCC[C@@H](C(N)=O)NC1=O	1
O=c1[nH]cnc2c1c(-c1ccccc1)cn2-c1ccc(F)cc1	1

Compound	activation factor
CCn1c(SCC(=O)N(C)C2CCS(=O)(=O)C2)nnc1-c1cccs1 (centres undefined)	1.1
O=C(Nc1ccc([N+](=O)[O-])cc1)C1CC12CCC2 (centres undefined)	1.1
O=S(=O)(Nc1cc(S(=O)(=O)N2CCOCC2)ccc1N1CCCC1)c1cccs1	1.1
CSc1cccc(NC(=S)N(Cc2ccccc2)Cc2ccccn2)c1	0.9
Cc1scc(C(=O)NNC(=S)NCc2ccccc2)c1C	1.1
O=C(CNC(=O)c1cc(=O)[nH]c2ccccc12)Nc1ccc(F)c(F)c1	0.9
COc1ccc(C(=O)/C=C/c2ccc(OC3CSC3)cc2)cc1	0.9
O=C(NNC(=O)c1ccccc1[N+](=O)[O-])Nc1ccccc1C(F)(F)F	1
c1ccc(Nc2n[nH]nc2-c2ccccc2)cc1	0.9
C(=N/Nc1cc(N2CCOCC2)nc(N2CCOCC2)n1)/c1ccccc1	0.4
COCCCNC(=S)NCCNc1nc2cc(C)c(C)cc2cc1C#N	2.1 (active)
COc1ccc(C2CC(c3cccs3)=NN2C(=O)CSc2nnc(N)s2)cc1OC (centres undefined)	1
N/C(=N\OS(=O)(=O)c1cccc([N+](=O)[O-])c1)c1ccncc1	1
Cc1nn(-c2ccc([N+](=O)[O-])cc2)c(N)c1-c1ccccc1	1
Cc1ccc2nc(NCCCNC(=O)c3cnccn3)c(C#N)cc2c1	0.9
COc1ccc(C2CC(c3cccs3)=NN2c2nc(C)c(C(C)=O)s2)cc1OC (centres undefined)	2 (active)
O=C(NNC1CC(=O)N(c2cccc(Cl)c2)C1=O)c1cccnc1 (centres undefined)	1.2
Cc1ccc(N/C=C/C(=O)c2ccccc2)cc1C	1.1
O=C(NC1CCCC1)C(c1ccc(N2CCOCC2)cc1)N(C(=O)c1ccco1)c1ccccc1F (centres undefined)	0.9
C=CCn1c(C)cc(C2=NNC(=NCC)SC2)c1C	1.1
Cc1ccc(N=C2NC(=O)/C(=C/C=C/c3ccco3)S2)cc1C	2 (active)
COc1ccc(-c2c3c(=O)n(C)c(=O)n(C)c3cn2-c2cccc(OC)c2)cc1	1.2

Compound	activation factor
COc1ccc(Br)cc1/C=N/n1c(C)nnc1C	1
C=CCc1ccccc1OCC(=O)N/N=C/c1ccccc1OCC	0.9
Cn1nc(-c2ccccc2)c(CO)c1Sc1ccccc1	1
Cc1cc(C)cc(C(=O)NCC(=O)OCC(=O)N2CCCCC2)c1	1.2
CO/N=C/c1cn(-c2ccc(Cl)cc2)nn1	1
CCN(CC)CCN1C(=O)C(=O)/C(=C(/O)c2ccccc2)C1c1ccccc1F (centres undefined)	1
O=C(CC1C(=O)NCCN1CC(c1ccccc1)c1ccccc1)NCCc1cn[nH]c1 (centres undefined)	0.8
O=C(CN1CCN(c2ccccc2F)CC1)c1ccc2c(c1)OCO2	2 (active)
CC1=C(C)CC(C(=O)NNC(=O)c2csc3c2CCC(C(C)(C)C)C3)C(C(=O)O)C1 (centres undefined)	1
COC(=O)c1sc2[nH]c(=S)n(N)c(=O)c2c1C	2 (active)
Cc1ccnc(NC(=O)CCC(=O)N(CC(=O)NCc2ccccc2)Cc2ccco2)c1	0.9
O=C(/C=C\NCC(=O)c1ccccc1)c1ccccc1	2.5 (active)
O=C(CCNC(=O)Cn1ccc2ccccc2c1=O)NCCC1=CCCCC1	1.1
Cc1ccc(CNC(=O)COc2ccc3c(c2)CCC3)cc1	1
O=C1CC(c2ccccc2)C(=O)N1c1cccc(O)c1 (centres undefined)	0.9
CC(C)C(=O)Nc1ccc2oc(=O)ccc2c1	1
COC(=O)Cc1nc2ccccc2[nH]1	1
Nc1ncc(-c2cc3ccccc3oc2=O)s1	0.8
COC(=O)c1[nH]c2cccc(C)c2c1NC(=O)CN1CCCc2ccccc21	2.1 (active)
CC(C)(C)C(=O)CSc1nc2ccccc2o1	0.9
